This is an account of results in ChEMBL document CHEMBL1142827, “The identification and optimization of a N-hydroxy urea series of flap endonuclease 1 inhibitors” (Bioorg Med Chem Lett, 2005).

Common to all, as to type: functional, Homo sapiens
Assay [1] concerns T-24. In words: Percent of viable cells by survival assay (colony forming) in T24 bladder carcinoma cells at 1 uM in the presence of DMSO. The method in brief:
(§1)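 Colony-forming survival assay in T24 bladder carcinoma cells. Compound was given alongside DMSO alone or methyl methanesulfonate (MMS) at 110, 150 or 200 μM. Survival is expressed relative to the DMSO-only control, set at 100. Values are the average of two independent experiments.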

The test system of assay [2] is T-24. The assay is described as follows: Percent of viable cells by survival assay (colony forming) in T24 bladder carcinoma cells at 3 uM in the presence of DMSO. The method in brief: as §1
The subject of assay [3] is T-24. In words: Percent of viable cells by survival assay (colony forming) in T24 bladder carcinoma cells at 1 uM in the presence of 110 uM MMS. The method in brief: as §1
Assay [4] concerns T-24. The assay is described as follows: Percent of viable cells by survival assay (colony forming) in T24 bladder carcinoma cells at 1 uM in the presence of 150 uM MMS. The method in brief:
as §1

In assay [5] the test system is T-24. The assay is described as follows: Percent of viable cells by survival assay (colony forming) in T24 bladder carcinoma cells at 1 uM in the presence of 200 uM MMS. The method in brief:
as §1

The test system of assay [6] is T-24. The assay is described as follows: Percent of viable cells by survival assay (colony forming) in T24 bladder carcinoma cells at 3 uM in the presence of 110 uM MMS. The method in brief: as §1
Assay [7] deals with T-24. In words: Percent of viable cells by survival assay (colony forming) in T24 bladder carcinoma cells at 3 uM in the presence of 150 uM MMS. The method in brief: as §1
Assay [8] concerns T-24. In words: Percent of viable cells by survival assay (colony forming) in T24 bladder carcinoma cells at 3 uM in the presence of 200 uM MMS. The method in brief:
as §1

Each structure is given as a SMILES string.

For the compound `O=c1c2sccc2n(CC2COc3ccccc3O2)c(=O)n1O` (stereo unspecified), the Viable cells in the assay with T-24 [1] stood at 96%; in the assay with T-24 [2], 87%; in the assay with T-24 [3], 18%; in the assay on T-24 [4] it was 6%; with T-24 [5], 4%; with T-24 [6], 11%. For the same compound, the values for the Viable cells with T-24 [7] and in the assay with T-24 [8] were 5% and 4%, respectively.

For `COc1cc(Cn2c(=O)n(O)c(=O)c3c(C)csc32)cc2c1OCO2`, the Viable cells in the assay on T-24 [1] is listed as 100%; in the assay on T-24 [2] it was 86%; in the assay with T-24 [3] it was 24%; in the assay with T-24 [4], 12%; in the assay on T-24 [5], 2%; in the assay on T-24 [6], 11%. The Viable cells in the assay on T-24 [7] is listed as 6%; with T-24 [8], 0%.
